Measurements reported in PMC2664401 (Pharmaceutical research, 2008).
Where “and” joins values, the source holds several entries; their conditions need not be identical. Equal entries are not always repeated. Entries after “also recorded” stand apart in the source; their conditions may differ.

Columns and labels:
[1] = cited from earlier work
[2] = Aqueous solubility, shake flask method in water; assay type: physicochemical; details: for solubility at 24 h: water, 25 °C, thermodynamic from solid
In short: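 Excess solid test compound was added to 0.5 mL water pre-equilibrated at 25 °C and shaken in a water bath at 25 ± 0.5 °C and 75 rpm for 24 h. Aliquots were centrifuged, and the supernatant was filtered and assayed for drug content. Analysis was by HPLC on a C18 column with 15 mM phosphate (pH 2.5)/1% acetonitrile and fluorescence detection (ex 270, em 380). Runs were in duplicate.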

[3] = Hydrolysis in DPBS transport media; assay type: physicochemical; details: pH 7.4
[4] = Stability in vitreous humor; assay type: in vitro ADME, rabbit; details: for Apparent first order rate constant (k*): Vitreous Humor used as such, 37 °C, overall observed degradation; for half-life at 10 μg/mL: rabbit, vitreous humor (used as such)
[5] = Stability in ocular tissue homogenates: cornea; assay type: in vitro ADME; details: rabbit, corneal homogenate supernatant, pH 7.4
[6] = Stability in ocular tissue homogenates: retina/choroid; assay type: in vitro ADME; details: rabbit, retina/choroid homogenate supernatant, pH 7.4
[7] = target: T1, amino acid transporter B^0,+ (Oryctolagus cuniculus, UniProt G1T8K9); assay: Transcorneal transport mechanism studies; assay type: in vitro ADME, rabbit; details: for Substrate of the corneal amino acid transporter B^0,+: concluded from rabbit corneal permeability with and without inhibitors
T1 sequence (G1T8K9 1-637): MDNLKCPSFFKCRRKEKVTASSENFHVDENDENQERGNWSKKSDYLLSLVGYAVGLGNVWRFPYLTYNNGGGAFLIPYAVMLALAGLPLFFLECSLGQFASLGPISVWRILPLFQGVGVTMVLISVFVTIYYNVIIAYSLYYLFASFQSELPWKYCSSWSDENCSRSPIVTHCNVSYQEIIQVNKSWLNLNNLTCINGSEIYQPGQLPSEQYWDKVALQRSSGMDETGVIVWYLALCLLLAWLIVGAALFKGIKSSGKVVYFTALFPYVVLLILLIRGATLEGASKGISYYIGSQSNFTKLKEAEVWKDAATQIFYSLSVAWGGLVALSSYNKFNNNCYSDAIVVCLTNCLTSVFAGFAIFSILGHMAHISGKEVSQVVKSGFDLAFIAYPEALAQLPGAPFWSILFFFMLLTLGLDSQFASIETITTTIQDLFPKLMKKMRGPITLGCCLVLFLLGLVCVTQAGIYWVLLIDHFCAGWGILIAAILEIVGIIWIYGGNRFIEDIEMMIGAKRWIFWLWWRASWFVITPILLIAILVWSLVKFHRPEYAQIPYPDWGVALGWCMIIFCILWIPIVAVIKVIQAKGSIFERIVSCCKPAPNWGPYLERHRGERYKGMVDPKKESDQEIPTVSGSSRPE

[8] = Stability in ocular tissue homogenates: iris-ciliary body; assay type: in vitro ADME; details: rabbit, iris-ciliary body homogenate supernatant, pH 7.4
Solution = assay type: physicochemical
[9] = test system: amino acid transporter B^0,+; details: xenopus laevis oocytes; cited from earlier work
B^o,+ = details: a substrate of B^o,+; cited from earlier work

| SMILES | solubility at 24 h [2] | Apparent first order rate constant (k*) [4] | half-life at 10 μg/mL [4] [min] | half-life at 10 μg/mL [5] [min] | half-life at 10 μg/mL [6] [min] | Substrate of the corneal amino acid transporter B^0,+ [7] | half-life at 10 μg/mL [8] [min] | other results |
| --- | --- | --- | --- | --- | --- | --- | --- | --- |
| Nc1nc2c(ncn2COCCO)c(=O)[nH]1 [ACV, acyclovir, reference compound] | 1200 µg/mL and 5300 µM | – | – | – | – | – | – | saturation solubility in water [1]: 1.2 mg/mL |
| Cl.Nc1nc2c(ncn2COCCOC(=O)[C@H](N)CC(=O)O)c(=O)[nH]1 [D-Asp-ACV, (R)-3-amino-4-(2-((2-amino-6-oxo-1H-purin-9(6H)-yl)methoxy)ethoxy)-4-oxobutanoic acid-HCl] | 3850 µg/mL and 10200 µM | 5 ± 0.5 ×10^3, min^−1 | 141 ± 15.1 | 224 ± 12.6 | 1200 ± 88.1 | not a substrate | 139 ± 10.1 | half-life ([3]; DPBS): 336 ± 12 min; Solubility, fold higher than that of ACV ([2]; relative to ACV): about 2 fold |
| Cl.Nc1nc2c(ncn2COCCOC(=O)[C@@H](N)CC(=O)O)c(=O)[nH]1 [L-Asp-ACV, (S)-3-amino-4-(2-((2-amino-6-oxo-1H-purin-9(6H)-yl)methoxy)ethoxy)-4-oxobutanoic acid-HCl] | 3840 µg/mL and 10200 µM | 4.2 ± 0.1 ×10^3, min^−1 | 166 ± 3.9 | 290 ± 12.2 | 51.6 ± 1.6 | is a substrate | 134 ± 5.1 | half-life ([3]; buffer): 306 ± 6 min; half-life at 50 μg/mL (Solution; borate buffer, pH 9): 0.233 ± 0.00833 days; half-life at 50 μg/mL (Solution; hydrochloride buffer, pH 1.2): 26.1 ± 1.29 days; half-life at 50 μg/mL (Solution; phosphate buffer, pH 7): 1.33 ± 0.0167 days; half-life at 50 μg/mL (Solution; phthalate buffer, pH 3): 15.5 ± 0.667 days; half-life at 50 μg/mL (Solution; phthalate buffer, pH 5): 10.9 ± 0.167 days; Effect of glutamic acid on transcorneal transport ([7]; L-Glutamic acid 1 mM, pH 5): not inhibited; also recorded: failed to inhibit; Transcorneal permeability in the presence of BCH ([7]; male, New Zealand albino, rabbit, 3 h): 2.66±0.21 × 10^−6 cm.s^−1 |
| Nc1nc2c(ncn2COCCOC(=O)C[C@H](N)C(=O)O)c(=O)[nH]1 [acyclovir-L-aspartate β-ester] | – | – | – | – | – | – | – | Transport by the amino acid transporter B^0,+ [9]: is transported |
| Nc1nc2c(ncn2COCCOC(=O)C(N)Cc2ccccc2)c(=O)[nH]1 (stereo not shown) [phenylalanine-ACV] | – | – | – | – | – | – | – | Transport of [^3H]-L-Arginine in the presence of prodrug (B^o,+): decreased transport |
